In ChEMBL document CHEMBL1123537, “Carbocyclic analogues of 5-halocytosine nucleosides” (1986):
Converted amounts (≈) assume the structure as drawn.

Experiments:
[1] = tested on: Epidermoid carcinoma cell line; assay: Compound was tested for its antiviral activity against Herpes Simplex Virus-1(HF strain) in human epidermoid carcinoma cells (H.Ep.-2) measured as virus rating (VR).; assay type: functional
How it was run: (§1)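 […] HSV-1 strain HF in human H.Ep.-2 monolayers (MEM, 5% calf serum growth, 2% FBS maintenance), 32 CCID50/well, in triplicate wells. Seven compound concentrations in half-log10 steps were used, cytotoxic to noncytotoxic. Plates were kept at 37 °C for 4 or 5 days; microscopic CPE was scored 0 (none) to 4 (100%) and a virus rating was calculated from the scores, with ara-A as positive control.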

MDCK [2] = assay: Compound was tested for antiviral activity against influenza virus (Ao) in MDCK cells; assay type: functional, Canis lupus familiaris
How it was run: (§2)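 MDCK monolayers were infected at 32 CCID50 per well, in triplicate, with seven serial half-log10 compound dilutions spanning cytotoxic to noncytotoxic levels. Media were reinforced BME or MEM with 2% FBS, or MEM with trypsin (15 or 10 μg/mL). Plates were held 4–5 days at 37 °C, CPE was scored 0–4, and VR, ratio to ribavirin VR, and MIC50 were derived.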

Vero [3] = assay: Compound was tested for antiviral activity against Herpes Simplex Virus-2(MS strain) in vero cells (african green monkey kidney cells); assay type: functional, Chlorocebus sabaeus
Vero [4] = assay: Compound was tested for its potency against Herpes Simplex Virus-2 (MS strain) in vero cells (african green monkey kidney cells); assay type: functional; details: Chlorocebus sabaeus
[5] = tested on: Epidermoid carcinoma cell line; assay: Compound was tested for its potency against Herpes Simplex Virus-1(HF strain) in human epidermoid carcinoma cells; assay type: functional; how it was run: as §1
Oryctolagus cuniculus = species: Oryctolagus cuniculus; assay: Compound was tested for antiviral activity against Herpes Simplex Virus-1 (377 strain) in primary rabbit kidney cells; assay type: functional
How it was run: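 Primary rabbit kidney monolayers (MEM; 5% calf serum growth, 2% FBS maintenance) were challenged with HSV-1 E-377 (TK+), 32 CCID50/well, in triplicate. Seven half-log10 dilutions ranged from cytotoxic to noncytotoxic, with cytotoxicity and uninfected controls. After 4–5 days at 37 °C, CPE was scored 0–4 and converted to VR; ara-A ratio and 50% CPE-inhibitory concentration (MIC50) were also determined.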

[6] = Ratio of the VR of the C-cytosine nucleoside to the VR of ribavirin; assay type: functional
How it was run: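 Influenza A (A0/PR/8/34 in MDCK; A2/Aichi/2/68 in primary rhesus monkey kidney) CPE-inhibition in monolayers with various media (reinforced BME or MEM plus serum, or trypsin-containing MEM). Triplicate wells at 32 CCID50/well, seven serial half-log10 concentrations spanning cytotoxic to noncytotoxic, 37 °C 4 or 5 days. CPE scored 0–4 microscopically; VR by modified Ehrlich method, divided by concurrent ribavirin VR.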

MDCK [7] = assay: (§3) Compound was tested for its potency against influenza virus (Ao) in MDCK cells; assay type: functional; details: Canis lupus familiaris; how it was run: as §2
Vero [8] = assay: C(compound) was tested for antiviral activity against Herpes Simplex Virus-2(MS strain) in vero cells (african green monkey kidney cells); assay type: functional, Chlorocebus sabaeus
MDCK [9] = assay: as §3; assay type: functional, Canis lupus familiaris; how it was run: as §2

Row | SMILES | VR [1] | VR (MDCK [2]) | VR (Vero [3]) | MIC50 (Vero [4]) | Ratio [6] | other results
1 | Nc1ccn(C2CC(CO)CC2O)c(=O)n1 (centres undefined) | 0 | 0.1 |  |  |  | 
2 | Nc1nc(=O)n(C2CC(O)C(CO)C2)cc1Br (centres undefined) | 0 |  | 2.6 | 62 µg/mL (≈ 204 µM) |  | 
3 | Nc1ccn([C@@H]2C[C@H](CO)[C@@H](O)[C@@H]2O)c(=O)n1 | 0.6 | 0.8 | 2.4 | 13 µg/mL (≈ 53.9 µM) | 0.2 | MIC50 [5]: 95 µg/mL (≈ 394 µM); MIC50 (Oryctolagus cuniculus): 30 µg/mL (≈ 124 µM); VR (Oryctolagus cuniculus): 1.8; MIC50 (MDCK [7]): 312 µg/mL (≈ 1290 µM)
4 | Nc1nc(=O)n(C2CC(O)C(CO)C2)cc1I (centres undefined) | 0 |  | 1 | 340 µg/mL (≈ 968 µM) |  | 
5 | Nc1ccn([C@@H]2C[C@H](CO)[C@@H](O)[C@H]2O)c(=O)n1 | 0.8 | 3.5 | 3.2 | 2.4 µg/mL (≈ 9.95 µM) | 0.73 | MIC50 [5]: 71 µg/mL (≈ 294 µM); MIC50 (MDCK [7]): 2.6 µg/mL (≈ 10.8 µM)
6 | Nc1nc(=O)n(C2CC(CO)C(O)C2O)cc1Cl (centres undefined) |  | 0.4 |  |  | 0.1 | 
7 | Nc1nc(=O)n(C2CC(O)C(CO)C2)cc1Cl (centres undefined) |  |  | 0.7 | 270 µg/mL (≈ 1040 µM) |  | 
8 | Nc1ccn(C2CC(O)C(CO)C2)c(=O)n1 (centres undefined) | 0 | 0 |  | 44 µg/mL (≈ 195 µM) |  | VR (Vero [8]): 1.9; MIC50 (Oryctolagus cuniculus): < 26 µg/mL; VR (Oryctolagus cuniculus): 2.6
9 | Nc1nc(=O)n([C@@H]2C[C@H](CO)[C@@H](O)[C@H]2O)cc1I |  | 0.2 | 0 |  |  | 
10 | Nc1nc(=O)n([C@@H]2C[C@H](CO)[C@@H](O)[C@@H]2O)cc1I | 0 |  | 2.2 | 197 µg/mL (≈ 537 µM) |  | 
11 | Nc1nc(=O)n(C2CC(CO)C(O)C2O)cc1Br (centres undefined) |  | 1.5 |  |  | 0.36 | MIC50 (MDCK [7]): 150 µg/mL (≈ 469 µM)
12 | Nc1nc(=O)n(C2CC(CO)CC2O)cc1I (centres undefined) |  | 0 |  |  |  | VR (MDCK [9]): 0.5
